Source: ChEMBL document CHEMBL1147555, “2,3-diarylpyran-4-ones: a new series of selective cyclooxygenase-2 inhibitors” (Bioorg Med Chem Lett, 2004)

Columns and labels:
Rattus norvegicus [1] = assay: Inhibitory effect of compound on carrageenan-induced rat paw edema administered p.o. at 3 mg/kg; format: functional; conditions: route oral
Summary of the method: (§1)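 Compound given orally; paw swelling measured and expressed as percent inhibition, five animals per group.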

Rattus norvegicus [2] = assay: Inhibitory effect of compound on carrageenan-induced rat paw edema administered p.o. at 10 mg/kg; format: functional; conditions: route oral; summary of the method: as §1
[3] = molecular target: T1, Prostaglandin G/H synthase 1 (Mus musculus) (UniProt P22437); assay: In vitro percentage inhibitory activity against prostaglandin G/H synthase 1 from freshly harvested mouse peritoneal macrophages at 10 ug/mL
T1 sequence (whole entry): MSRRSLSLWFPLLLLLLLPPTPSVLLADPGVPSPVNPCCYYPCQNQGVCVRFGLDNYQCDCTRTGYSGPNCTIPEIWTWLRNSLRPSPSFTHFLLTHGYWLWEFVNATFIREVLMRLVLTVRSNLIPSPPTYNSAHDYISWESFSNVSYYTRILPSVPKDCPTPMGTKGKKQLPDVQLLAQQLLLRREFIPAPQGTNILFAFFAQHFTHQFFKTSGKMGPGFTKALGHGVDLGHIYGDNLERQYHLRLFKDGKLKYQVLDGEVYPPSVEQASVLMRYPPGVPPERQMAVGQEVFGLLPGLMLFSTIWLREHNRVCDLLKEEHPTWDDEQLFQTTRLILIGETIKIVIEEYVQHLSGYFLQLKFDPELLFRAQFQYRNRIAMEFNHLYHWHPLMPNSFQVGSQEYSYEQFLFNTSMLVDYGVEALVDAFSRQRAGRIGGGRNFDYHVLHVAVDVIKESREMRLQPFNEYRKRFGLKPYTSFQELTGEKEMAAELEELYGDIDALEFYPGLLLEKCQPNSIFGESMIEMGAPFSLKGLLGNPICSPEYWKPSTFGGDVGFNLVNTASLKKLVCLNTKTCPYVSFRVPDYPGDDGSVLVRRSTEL

[4] = molecular target: T2, Prostaglandin G/H synthase 2 (Mus musculus, UniProt Q05769); assay: Inhibitory activity against Prostaglandin G/H synthase 2 from freshly harvested mouse peritoneal macrophages
T2 sequence (Q05769 whole entry): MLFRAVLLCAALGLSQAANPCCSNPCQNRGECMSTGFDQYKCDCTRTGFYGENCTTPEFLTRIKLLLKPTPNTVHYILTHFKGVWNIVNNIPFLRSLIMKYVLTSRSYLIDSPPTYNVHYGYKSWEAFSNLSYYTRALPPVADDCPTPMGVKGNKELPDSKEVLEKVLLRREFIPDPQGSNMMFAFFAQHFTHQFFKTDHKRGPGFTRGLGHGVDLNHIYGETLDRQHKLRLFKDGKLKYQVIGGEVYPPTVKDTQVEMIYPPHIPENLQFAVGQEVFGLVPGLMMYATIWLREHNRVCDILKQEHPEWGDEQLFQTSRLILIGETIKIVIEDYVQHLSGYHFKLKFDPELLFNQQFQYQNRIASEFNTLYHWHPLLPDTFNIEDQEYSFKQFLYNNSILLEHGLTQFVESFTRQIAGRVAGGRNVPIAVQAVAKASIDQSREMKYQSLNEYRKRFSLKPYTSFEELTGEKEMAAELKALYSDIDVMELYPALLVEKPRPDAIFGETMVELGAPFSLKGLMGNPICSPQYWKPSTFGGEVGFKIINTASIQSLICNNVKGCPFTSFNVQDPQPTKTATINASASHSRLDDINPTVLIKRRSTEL

[5] = molecular target: T3, Prostaglandin G/H synthase 2 (Mus musculus) (UniProt Q05769); assay: In vitro percentage inhibition of Prostaglandin G/H synthase 2 from freshly harvested mouse peritoneal macrophages at 10 ug/ml
T3 sequence (whole entry): T2 sequence (Q05769 whole entry)

[6] = molecular target: T2, Prostaglandin G/H synthase 2; assay: In vitro inhibitory activity against Prostaglandin G/H synthase 2 from freshly harvested mouse peritoneal macrophages; Not active
[7] = Time of maximum plasma concentration in rat; format: ADME, organism-based
[8] = Plasma half-life in rat; format: ADME, organism-based
[9] = Maximum plasma concentration in rat; format: ADME, organism-based

Row | Structure (SMILES) | inhibition in vivo at 10 mg/kg (Rattus norvegicus [2]) [%] | inhibition [3] [%] | IC50 [4] [nM] | also measured
1 | CS(=O)(=O)c1ccc(-c2occ(Cl)c(=O)c2-c2ccc(F)cc2)cc1 | 33 | < 5 |  | inhibition in vivo at 3 mg/kg (Rattus norvegicus [1]): 20%
2 | CS(=O)(=O)c1ccc(-c2occ(Cl)c(=O)c2-c2cccnc2)cc1 |  | < 5 | 7050 | 
3 | COc1ccc2c(c1)c(CC(=O)O)c(C)n2C(=O)c1ccc(Cl)cc1 [INDOMETHACIN] | 42 |  |  | 
4 | CS(=O)(=O)c1ccc(-c2occ(Cl)c(=O)c2-c2cccs2)cc1 |  | < 5 |  | inhibition [5]: 9%
5 | CS(=O)(=O)c1ccc(-c2occ(Cl)c(=S)c2-c2ccc(F)cc2)cc1 |  | < 5 | 836 | 
6 | Cc1ccc(-c2c(-c3ccc(S(C)(=O)=O)cc3)occ(Cl)c2=O)cc1 |  | < 5 | 1760 | 
7 | CS(=O)(=O)c1ccc(-c2occ(Cl)c(=O)c2-c2cccc(Cl)c2)cc1 |  | < 5 | 1420 | 
8 | CS(=O)(=O)c1ccc(-c2occ(Cl)c(=O)c2-c2ccccc2)cc1 |  | < 5 | 1080 | 
9 | CS(=O)(=O)c1ccc(-c2occ(Cl)c(=O)c2-c2cc(F)cc(F)c2)cc1 |  | < 5 | 2340 | 
10 | COc1ccc(-c2c(-c3ccc(S(C)(=O)=O)cc3)occ(Cl)c2=O)cc1 |  | < 5 | 6860 | 
11 | CS(=O)(=O)c1ccc(-c2occ(Cl)c(=O)c2-c2ccc(O)cc2)cc1 |  | 17 |  | IC50 [6]: Not Active
12 | CS(=O)(=O)c1ccc(-c2occ(Cl)c(=O)c2-c2cccc(-c3ccccc3)c2)cc1 |  | < 5 |  | IC50 [6]: Not Active
13 | CS(=O)(=O)c1ccc(-c2occ(Cl)c(=O)c2-c2ccc(-c3ccccc3)c(F)c2)cc1 |  | 70 | 87.9 | 
14 | CS(=O)(=O)c1ccc(-c2occc(=O)c2-c2ccc(F)cc2)cc1 |  | < 5 | 2240 | 
15 | CS(=O)(=O)c1ccc(-c2occ(Cl)c(=O)c2-c2ccc(-c3ccccc3)cc2)cc1 | 21 | 68 | 91.6 | 
16 | CS(=O)(=O)c1ccc(-c2occ(Cl)c(=O)c2-c2ccc(F)c(F)c2)cc1 | 37 | 20 | 1230 | Tmax [7]: 4 h; inhibition in vivo at 3 mg/kg (Rattus norvegicus [1]): 10%; half-life [8]: 3.7 h; Cmax [9]: 5100 ng/mL
17 | CS(=O)(=O)c1ccc(-c2occ(Cl)c(=O)c2-c2ccc(Cl)cc2)cc1 |  | < 5 |  | 
18 | CS(=O)(=O)c1ccc(-c2occ(Cl)c(=O)c2-c2ccccc2F)cc1 |  | 19 | 6310 | 
19 | CS(=O)(=O)c1ccc(-c2occ(Cl)c(=O)c2-c2ccc(OCc3ccccc3)cc2)cc1 |  | < 5 |  | IC50 [6]: Not Active
20 | Cc1ccc(-c2cc(C(F)(F)F)nn2-c2ccc(S(N)(=O)=O)cc2)cc1 [CELECOXIB] | 42 |  |  | inhibition in vivo at 3 mg/kg (Rattus norvegicus [1]): 29%
21 | CS(=O)(=O)c1ccc(-c2occ(Cl)c(=O)c2-c2cccc(F)c2)cc1 |  | < 5 | 1430 | 
22 | CS(=O)(=O)c1ccc(-c2oc3ccccc3c(=O)c2-c2cccnc2)cc1 | 25 |  |  | 
23 | CS(=O)(=O)c1ccc(-c2occ(Cl)c(=O)c2-c2ccc(F)cc2F)cc1 |  | 6 | 1390 | inhibition in vivo at 3 mg/kg (Rattus norvegicus [1]): 20%
24 | CS(=O)(=O)c1ccc(-c2occ(Cl)c(=O)c2-c2ccsc2)cc1 | 13 | < 5 | 736 | 
25 | CCc1ccc(-c2c(-c3ccc(S(C)(=O)=O)cc3)occ(Cl)c2=O)cc1 | 4 | 14 | 720 | 
